Experiments:
Format in all cases: functional
[1] = test system: Mus musculus; assay: Compound was tested for the effect on the survival time of the mice bearing P388 leukemia at dose 60 mg/kg
How it was run: (§1)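 Ascites cells were taken from donor CDF₁ mice with 7-day growths, spun, diluted 10-fold in isotonic saline and set to 10⁷ cells/mL. About 10⁶ cells were given ip per mouse. Drug was homogenized in 20% aqueous Tween 80, made up in saline, and given ip once daily for 6 days from 24 h after implant. Vehicle controls were included. Read-out was survival time, as T/C × 100, with % weight change as toxicity.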

[2] = test system: Mus musculus; assay: Compound was tested for the effect on the survival time of the mice bearing Sarcoma 180 ascites at dose of 40 mg/kg; ratio of survival time of treated and control; how it was run: as §1
[3] = test system: Mus musculus; assay: Compound was tested for the effect on the survival time of the mice bearing P388 leukemia at dose 200 mg/kg; ratio of survival time of treated and control; how it was run: as §1
[4] = test system: Mus musculus; assay: Compound was tested for the effect on the survival time of the mice bearing P388 leukemia at dose 200 mg/kg; how it was run: as §1
[5] = test system: Mus musculus; assay: Compound was tested for the effect on the survival time of the mice bearing P388 leukemia at dose 100 mg/kg; how it was run: as §1
[6] = test system: Mus musculus; assay: Compound was tested for the effect on the survival time of the mice bearing P388 leukemia at dose 20 mg/kg; how it was run: as §1
[7] = test system: Mus musculus; assay: Compound was tested for the effect on the survival time of the mice bearing Sarcoma 180 ascites at dose of 20 mg/kg; ratio of survival time of treated and control; how it was run: as §1
[8] = test system: Mus musculus; assay: Compound was tested for the effect on the survival time of the mice bearing Sarcoma 180 ascites at dose of 20 mg/kg; how it was run: as §1
[9] = test system: Mus musculus; assay: Compound was tested for the effect on the survival time of the mice bearing Sarcoma 180 ascites at dose of 40 mg/kg; how it was run: as §1
[10] = test system: Mus musculus; assay: Compound was tested for the effect on the survival time of the mice bearing P388 leukemia at dose 40 mg/kg; ratio of survival time of treated and control; how it was run: as §1
[11] = test system: Mus musculus; assay: Compound was tested for the effect on the survival time of the mice bearing P388 leukemia at dose 40 mg/kg; how it was run: as §1
[12] = test system: Mus musculus; assay: Compound was tested for the effect on the survival time of the mice bearing P388 leukemia at dose 60 mg/kg; ratio of survival time of treated and control; how it was run: as §1
[13] = test system: Mus musculus; assay: Compound was tested for the effect on the survival time of the mice bearing P388 leukemia at dose 20 mg/kg; ratio of survival time of treated and control; how it was run: as §1
[14] = test system: Mus musculus; assay: Compound was tested for the effect on the survival time of the mice bearing P388 leukemia at dose 80 mg/kg; ratio of survival time of treated and control; how it was run: as §1
[15] = test system: Mus musculus; assay: Compound was tested for the effect on the survival time of the mice bearing Sarcoma 180 ascites at dose of 10 mg/kg; how it was run: as §1
[16] = test system: Mus musculus; assay: Compound was tested for the effect on the survival time of the mice bearing Sarcoma 180 ascites at dose of 10 mg/kg; ratio of survival time of treated and control; how it was run: as §1
[17] = test system: Mus musculus; assay: Compound was tested for the effect on the survival time of the mice bearing P388 leukemia at dose 80 mg/kg; how it was run: as §1
[18] = test system: Mus musculus; assay: Compound was tested for the effect on the survival time of the mice bearing P388 leukemia at dose 100 mg/kg; ratio of survival time of treated and control; how it was run: as §1
[19] = test system: Mus musculus; assay: Compound was tested for the effect on the survival time of the mice bearing P388 leukemia at dose 25 mg/kg; ratio of survival time of treated and control; how it was run: as §1
[20] = test system: Mus musculus; assay: Compound was tested for the effect on the survival time of the mice bearing P388 leukemia at dose 50 mg/kg; how it was run: as §1
[21] = test system: Mus musculus; assay: Compound was tested for the effect on the survival time of the mice bearing P388 leukemia at dose 25 mg/kg; how it was run: as §1
[22] = test system: Mus musculus; assay: Compound was tested for the effect on the survival time of the mice bearing P388 leukemia at dose 50 mg/kg; ratio of survival time of treated and control; how it was run: as §1

SMILES | Change in weight [1] | Change in weight [5] | T/C [12] | T/C [18] | T/C [19] | Change in weight [20] | Change in weight [21] | T/C [22] | other results
O=C(Cc1ccc([N+](=O)[O-])cc1)On1c(=O)[nH]cc(F)c1=O | -2.9% | -11.6% | 196 | 158 |  |  |  |  | T/C [2]: 332; T/C [3]: 64; Change in weight [4]: -10.7%; Change in weight [6]: 5.6%; T/C [7]: 124; Change in weight [8]: 2.7%; Change in weight [9]: -7.6%; T/C [10]: 190; Change in weight [11]: 0%; T/C [13]: 165; T/C [14]: 212; Change in weight [15]: 9.6%; T/C [16]: 159; Change in weight [17]: -5.8%
O=c1c(F)cn(Cc2ccccc2[N+](=O)[O-])c(=O)n1Cc1ccccc1[N+](=O)[O-] |  | 22.4% |  | 86 | 90 | 15% | 17.8% | 88 | 
O=c1c(F)cn(C2CCCO2)c(=O)n1Cc1ccccc1[N+](=O)[O-] (stereo not drawn) |  | 13.7% |  | 96 | 90 | 7.8% | 10.3% | 96 | 
O=c1[nH]c(=O)n(Cc2ccccc2[N+](=O)[O-])cc1F |  | 20.8% |  | 88 | 90 | 10% | 13.3% | 92 | 
O=C(Cc1ccc([N+](=O)[O-])cc1)On1cc(F)c(=O)n(OC(=O)Cc2ccc([N+](=O)[O-])cc2)c1=O | -5.5% |  | 149 |  |  |  |  |  | T/C [10]: 136; Change in weight [11]: -2.7%; T/C [14]: 158; Change in weight [17]: -7.4%
O=c1[nH]cc(F)c(=O)[nH]1 [FLUOROURACIL] |  |  |  |  |  |  |  |  | Change in weight [6]: -12.5%; T/C [7]: 277; Change in weight [8]: -3.4%; T/C [13]: 185
O=c1[nH]c(=O)n(C2CCCO2)cc1F (stereo not drawn) [TEGAFUR] | 12.2% |  | 100 |  |  |  |  |  | 

Reference: ChEMBL document CHEMBL1123214, “(o- and p-Nitrobenzyloxycarbonyl)-5-fluorouracil derivatives as potential conjugated bioreductive alkylating agents” (1986)
